# Most compounds without a hit are left out; they make up all but 2.9% or so of the library.
# PfM18AAP inh: blocks P. falciparum M18 aspartyl aminopeptidase. recombinant PfM18AAP, H-Glu-NHMec fluorogenic cleavage. inhibition, % at 7.35 µM. actives 1.2% (n = 290,000);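 active = inhibition above the campaign mean inhibition over all tested compounds plus 3 SD, cut at about 28% in these data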;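 note: 0% = plate median of test compound wells and 100% = 2 mM ZnCl2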
# Runt-CBFb FRET: Runt domain-CBFb interaction inhibition; inhibition, % at 20 µM; Cerulean-Runt/Venus-CBFb FRET ratio 530/480, 1 h; Q01196+Q13951; AID 1496; actives 0.46% (n = 220,000);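 active = inhibition over about 50% at 20 µM in the single-dose screen, limit read from the data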;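 note: 0% = DMSO wells and 100% = excess unlabeled CBFb competitor control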
# Target sequence (Q01196 whole entry, looked up, the tested form may be a part): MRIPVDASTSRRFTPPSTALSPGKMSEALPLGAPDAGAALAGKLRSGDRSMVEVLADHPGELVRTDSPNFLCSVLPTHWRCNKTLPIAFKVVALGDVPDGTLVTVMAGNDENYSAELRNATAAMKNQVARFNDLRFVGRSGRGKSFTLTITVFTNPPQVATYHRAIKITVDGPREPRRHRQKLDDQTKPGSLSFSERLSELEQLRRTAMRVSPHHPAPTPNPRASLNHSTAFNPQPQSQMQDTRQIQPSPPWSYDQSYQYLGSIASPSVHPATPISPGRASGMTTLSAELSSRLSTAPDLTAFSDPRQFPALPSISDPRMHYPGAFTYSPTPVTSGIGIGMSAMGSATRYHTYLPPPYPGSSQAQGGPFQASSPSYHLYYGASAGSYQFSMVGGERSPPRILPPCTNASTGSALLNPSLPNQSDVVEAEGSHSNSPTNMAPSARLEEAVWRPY
# Target sequence (Q13951 whole entry, looked up, the tested form may be a part): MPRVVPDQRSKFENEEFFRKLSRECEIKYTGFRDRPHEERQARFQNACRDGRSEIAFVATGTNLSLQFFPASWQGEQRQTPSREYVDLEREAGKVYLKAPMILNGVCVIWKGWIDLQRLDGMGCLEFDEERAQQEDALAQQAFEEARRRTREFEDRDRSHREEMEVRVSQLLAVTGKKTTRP
#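 Doses: 20 µM compound in 1% DMSO | Material: Cerulean-labeled Runt domain protein | Amount: Each fluorescent fusion protein 100 nM | Schedule: Two 1 h room-temperature incubations shielded from light | Measured by: FRET fluorescence | Evaluation: Loss of energy transfer signal | Controls: Unlabeled CBFb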
# RanGTP-Imp inh: inhibitors of RanGTP-importin-beta interaction, primary screen, biochemical, FRET, CFP-Ran, YFP-importin-beta, homogeneous. cell-free CFP-Ran/YFP-importin-beta FRET ratio. inhibition, % (test concentration not listed). actives 1.1% (n = 300,000). AID 2216;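 active = more than half of the replicate wells show a fall in the fluorescence ratio signal beyond about 16%, limit read from the data, passing the limit was not always enough; inconclusive = exactly half of the replicate wells pass the set limit; inactive = fewer than half of replicates pass the limit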;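 note: 0% = DMSO wells and 100% = Ran loaded with GDP instead of GTP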
# Runt-SMMHC FRET: inhibitors of human RUNX1 Runt domain binding to CBFb-SMMHC; Cerulean-Runt/Venus-CBFb-SMMHC FRET ratio 530/480, 1 h; inhibition, % at 20 µM; actives 0.74% (n = 220,000); AID 1434;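 active = mean inhibition across duplicate retests at 20 µM reaching about 50%, limit read from the data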;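 note: 0% = DMSO wells and 100% = wells with excess untagged CBFb-SMMHC; inhibitors lower the FRET ratio by blocking Runt binding to CBFb-SMMHC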
# Hck-Nef inh: inhibitors of human Hck kinase activated by Nef | actives 0.68% (n = 220,000) | P08631 | inhibition, % at 20 µM | AID 463187 | Recombinant Hck-YEEI plus Nef, Z-Lyte FRET kinase assay;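 active = Hck-Nef kinase inhibition above about 50%, limit read from the data; inactive = inhibition below that limit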;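 note: 0% = DMSO with Hck plus Nef and 100% = Hck alone without Nef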
# RBBP9 inh: human RBBP9 hydrolase inhibition | inhibition, % at 7.94 µM | recombinant RBBP9, FP-Rh probe fluorescence polarization | actives 0.2% (n = 220,000);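 active = inhibition above the campaign mean of all tested compounds plus 3 SD, cut at about 14% in these data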;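 note: plate controls were DMSO wells with RBBP9 for no effect and wells lacking RBBP9 protein for full effect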
#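 Test system: recombinant human RBBP9; Timing: 30 min then 45 min, 25 °C; Detection: fluorescence polarization; Control set: RBBP9 with DMSO as uninhibited control, no-protein wells as full inhibition; Compound dosing: one concentration, 7.94 µM nominal, 0.794% DMSO; Probe or stimulus: FP-Rh activity-based probe, 375 nM before mixing.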
# RBBP9 inh conf: human RBBP9 inhibition, confirmation. shares compounds with RBBP9 inh. recombinant RBBP9, FP-Rh probe fluorescence polarization. inhibition, % at 7.94 µM. actives 36% (n = 410);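 active = inhibition above the hit cutoff derived for the primary screen, cut at about 15% in these data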;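 note: 0% = RBBP9 with DMSO and 100% = wells lacking RBBP9 protein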
# The depositor's hits bear a star; ? = inconclusive; . = no result given.
SMILES,PfM18AAP inh,Runt-CBFb FRET,RanGTP-Imp inh,Runt-SMMHC FRET,Hck-Nef inh,RBBP9 inh,RBBP9 inh conf
CCC/C(=N\NC(=O)c1csc(C)c1C)c1cccs1,-17.3,-0.3,-6.0,-2.5,6.9,16.2*,11.7
Cc1cccc(N2CCN(c3ccc4cc(S(=O)(=O)N5CCCCC5)ccc4n3)CC2)c1C,-3.4,.,-0.9,.,.,.,.
COc1ccc(C(=O)O/N=C(\C)c2nccs2)cc1,-11.9,-0.8,4.2,-6.3,-167.5,18.7*,39.5*
CCOC(=O)C1(Cc2ccc(OC)cc2)CCN(C(=O)c2cccc3nccnc23)CC1,2.3,-1.8,-3.0,-3.2,10.7,15.7*,1.9
Cc1ccc(CN2C(=O)c3ccccc3NC2c2cc(Br)ccc2O)cc1 (stereo unspecified),-7.3,.,1.6,.,.,.,.
Cc1cccn2c(=O)c3cc(S(=O)(=O)c4ccc(Br)cc4)c(=N)n(C4CCCCC4)c3nc12,-8.1,.,0.8,.,.,.,.
Clc1cccc(-c2ccc(CNCCCN3CCOCC3)o2)c1,-7.0,3.3,2.0,1.5,-15.1,-4.0,.
COc1cc(-n2nnnc2SCC(=O)N2CCN(c3ccc(F)cc3)CC2)c(OC)cc1Cl,1.8,-2.2,4.8,1.2,0.9,15.7*,4.6
Cc1cc(N)ccc1-n1c(C)ccc1C,21.9,0.2,2.7,-5.2,-1.2,31.3*,-55.6
O=Cc1cc(N=Nc2cccc(C(=O)O)c2)ccc1O,25.2,1.6,-2.5,-7.8,26.4,18.2*,-2.0
COc1ccc(-n2nc(C(=O)NCC(=O)NCC3CCCO3)c3ccccc3c2=O)c(OC)c1 (stereo unspecified),-1.4,-1.9,?,1.9,-0.8,-4.0,.
CCCc1ccc2oc(C(=O)N(Cc3nccn3C)C(C)C)c(C)c2c1,-4.0,.,-3.1,.,.,.,.
c1ccc(CCNc2ccc3nncn3n2)cc1,3.5,0.2,?,-9.0,-2.5,-7.5,.
COc1cccc(C(=O)NCCNC(=O)c2ccco2)c1,0.2,.,?,.,.,.,.
O=C(c1ccccc1F)N1CCN(c2ccc([N+](=O)[O-])cc2-n2cccc2)CC1,0.6,22.0,1.3,-1.3,2.9,15.9*,3.7
COc1ccccc1/C=C1\SC(=S)N(CCC(=O)Nc2ccc(C(=O)O)c(O)c2)C1=O,5.3,.,1.4,.,.,.,.
O=C(Cn1nnc2ccccc2c1=O)N1CCCc2ccccc21,0.5,-0.4,2.5,1.9,-0.8,15.8*,-0.7
CC(=O)N(C1=C(Cl)C(=O)c2ccccc2C1=O)C1CCCCC1,-59.8,33.1,4.0,69.9*,-39.5,55.0*,89.0*
Oc1ccccc1C=Nc1cccc2ccccc12,12.0,.,1.2,.,.,.,.
CC(=O)OCc1nc2ccccc2s1,3.5,-0.5,?,1.0,0.7,-2.3,.
O=C(COc1ccccc1[N+](=O)[O-])Nc1ccc(NC(=O)c2cc3ccccc3o2)cc1,-4.4,-2.3,7.1,-5.6,24.2,-1.7,.
COC(=O)Cc1c(C)c2ccc(OCC(C)=O)c(C)c2oc1=O,6.4,1.3,0.1,-4.7,-9.0,13.0,.
CC(=O)Nc1ccc2cc3ccc(NC(C)=O)cc3nc2c1,14.0,15.3,37.2*,.,-31.0,50.2*,10.6
C/C(=C\C(=O)c1cccnc1)Nc1ccc(O)cc1,12.1,3.9,0.5,-9.7,4.0,42.8*,9.9
CCCCC[C@H](O)/C=C/[C@@H]1[C@@H](C/C=C\CCCC(=O)OC)[C@@H](O)C[C@H]1O,14.6,-37.8,-0.4,-85.6,-5.0,18.0*,28.0*
SMILES,PfM18AAP inh,Runt-CBFb FRET,RanGTP-Imp inh,Runt-SMMHC FRET,Hck-Nef inh,RBBP9 inh,RBBP9 inh conf
Cc1ccc(S(=O)(=O)C(C#N)c2nc3ccccc3nc2N2CCCC2)cc1 (stereo unspecified),2.4,-22.4,-0.8,-104.5,7.1,-4.1,.
COc1ccc(C(=O)NNC(=O)c2ccc3ccccc3c2O)cc1,18.1,.,4.1,.,.,.,.
Cc1nc2scc(-c3ccccc3)c2c(=O)n1N=C1C=CC(=O)C=C1,-27.9,.,-3.0,.,-16.5,48.7*,58.9*
C/C=C/CSc1nc2c(c(=O)[nH]c(=O)n2C)n1C(C)C,-2.8,-0.4,.,-1.6,1.2,14.7*,3.6
Cc1ccc(NCC(=O)N/N=C/c2cccn2C)cc1,9.1,3.2,0.2,-5.8,7.7,17.4*,5.4
Oc1ccc(Nc2nc(-c3ccc(O)cc3)cs2)cc1,7.8,5.9,6.5,2.1,1.1,18.1*,14.3*
O=C1c2ccccc2C(=O)N1CCN1CCc2ccccc21,-5.3,-2.5,-3.9,1.6,1.3,17.0*,8.7
N#CC1=C(N)OC2=C(C(=O)CC(c3ccco3)C2)C1c1ccc(OCc2c(F)cccc2Cl)cc1 (stereo unspecified),2.1,24.7,6.6,6.2,-2.1,-15.2,.
Cc1nc2ccccc2c(=O)n1/N=C/c1c(O)ccc2oc3c(c12)CCCC3,-2.2,-8.0,-0.3,-83.9,10.7,19.3*,4.5
CCCCSc1cnn(-c2ccccc2)c(=O)c1SCCCC,0.7,-3.3,0.6,-3.5,14.7,15.6*,-2.8
NC(=O)COC(=O)C12CC3CC(CC(O)(C3)C1)C2,0.4,-0.7,?,-1.0,11.1,50.9*,1.9
COc1cc2ncnc(NCCCN3CCOCC3)c2cc1OC,3.9,1.6,4.2,-5.0,8.3,15.0*,6.5
CC(=O)Nc1c(F)cc(Br)cc1F,2.5,-2.6,3.1,1.1,8.5,16.4*,9.1
Cn1c(SCc2cccc(Br)c2)nnc1-c1ccncc1,-4.6,.,7.5,.,.,.,.
Oc1ccc(/C=N/NC2=NCCCCC2)cc1,8.4,3.3,-2.3,1.3,5.6,16.5*,12.0
Cc1ccc2cc(CCNC(=O)c3cccs3)c(=O)[nH]c2c1,-0.6,1.2,.,2.8,-2.9,15.9*,11.0
CCOc1cc(C(=O)NC(C)C2CCCO2)cc(OCC)c1OCC (stereo unspecified),-3.6,-0.8,5.2,-2.1,-5.9,15.8*,10.7
O=C(Nc1ccccc1)c1cccc(=O)o1,4.5,-0.1,-0.1,0.0,12.1,17.5*,4.1
CCOC(=O)C(C)(C)Sc1ncnc2nc[nH]c12,9.5,-0.8,0.2,-0.1,6.6,15.9*,7.6
O=C(C[n+]1ccc(C(=O)NCCCO)cc1)c1cccc(Br)c1,1.3,-0.8,1.3,-2.1,5.5,62.6*,6.2
CN1CCN(C(=O)c2ccc3c(=O)n(-c4ccc(F)cc4)c(=S)[nH]c3c2)CC1,-1.7,2.2,-1.4,1.0,1.2,-2.9,.
NS(=O)(=O)c1ccc(CNC(=O)Cc2ccccc2[N+](=O)[O-])cc1,-3.9,.,0.0,.,.,.,.
CC(=O)c1ccc(S(=O)(=O)N(C)C(C)CCc2ccco2)cc1 (stereo unspecified),-5.3,.,2.1,.,.,.,.
CC1CCCCC1NC(=O)c1cccc(S(=O)(=O)N2CCN(Cc3ccccc3)CC2)c1 (stereo unspecified),.,.,1.0,.,.,.,.
COc1nc(-c2cccc([N+](=O)[O-])c2)nc2ccccc12,0.9,-1.4,-2.9,-0.4,20.8,8.1,.

# Assay outcomes deposited in PubChem by several laboratories.
